Assay results from ChEMBL document CHEMBL1128579, “The role of charge in polyamine analogue recognition” (J Med Chem, 1995).

What was measured:
[1] = Titrimetrically measured pKa1 value of the compound; format: physicochemical; details: read-out: pKa1
Outline: (§1)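 pKa values determined by titration; relative abundance of each ionic species then calculated for pH 7.4.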

[2] = Titrimetrically measured pKa2 value of the compound; format: physicochemical; details: read-out: pKa2; outline: as §1
[3] = Titrimetrically measured pKa3 value of the compound; format: physicochemical; details: read-out: pKa3; outline: as §1
[4] = Titrimetrically measured pKa4 value of the compound; format: physicochemical; details: read-out: pKa4; outline: as §1
L1210 [5] = assay: Impact (2 uM) on polyamine(Put) pools in L1210 cells, expressed relative to untreated controls (control = 100%).; format: functional, Mus musculus
Outline: (§2)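 Logarithmic-phase murine L1210 cells grown 48 h with analogue at the stated concentration. Cells washed twice in cold RPMI-1640 and extracted with 0.6 N perchloric acid; supernatants held at -20 °C, then analysed by HPLC. Put, Spd and Spm given relative to untreated controls (100%); intracellular analogue given as pmol/10^6 cells.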

L1210 [6] = assay: Impact (2 uM) on polyamine(Spd) pools in L1210 cells, expressed relative to untreated controls (control = 100%).; format: functional, Mus musculus; outline: as §2
L1210 [7] = assay: Impact (2 uM) on polyamine(Spm) pools in L1210 cells, expressed relative to untreated controls (control = 100%).; format: functional, Mus musculus; outline: as §2
L1210 [8] = assay: Inhibitory concentration against L1210 cells on 96 hr incubation.; format: functional, cell-based; details: Mus musculus, L1210, 96 h
Outline: (§3)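 Murine L1210 leukemia cells in suspension in RPMI-1640 with 10% NuSerum, HEPES-MOPS and 1 mM aminoguanidine, 37 °C, 5% CO2. Log-phase cultures at (0.5-1.0) × 10^5 cells/mL treated with filtered aqueous analogue for 48 h, then reseeded and grown a further 48 h. Cells counted by Coulter counter. IC50 is the concentration giving 50% of control growth, corrected for initial inoculum.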

L1210 [9] = assay: Level (2 uM) in L1210 cells.; format: functional, Mus musculus; outline: as §2
L1210 [10] = assay: Concentration inhibiting radiolabeled spermidine transport in L1210 cells.; format: functional, cell-based, Mus musculus
Outline: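 Competition with [3H]- or [14C]spermidine uptake into L1210 leukemia cells. Cells incubated 20 min at 37 °C in RPMI-1640 with 1, 2, 4, 6, 8 and 10 μM radiolabeled SPD, alone or plus 10, 25 or 50 μM analogue. Cells pelleted at 0–4 °C, washed with cold medium containing 1 μM SPD, NaOH-dissolved, then scintillation counted. Ki taken from Lineweaver–Burk plots as simple competitive inhibition.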

[11] = target: T1, Ornithine decarboxylase (Mus musculus) (UniProt P00860); assay: Impact on polyamine biosynthetic enzyme, Ornithine decarboxylase in L1210 cells treated with the compound for 4 hr.; format: cell-based; design: concentration or dose not given beside the values
T1 sequence (whole entry): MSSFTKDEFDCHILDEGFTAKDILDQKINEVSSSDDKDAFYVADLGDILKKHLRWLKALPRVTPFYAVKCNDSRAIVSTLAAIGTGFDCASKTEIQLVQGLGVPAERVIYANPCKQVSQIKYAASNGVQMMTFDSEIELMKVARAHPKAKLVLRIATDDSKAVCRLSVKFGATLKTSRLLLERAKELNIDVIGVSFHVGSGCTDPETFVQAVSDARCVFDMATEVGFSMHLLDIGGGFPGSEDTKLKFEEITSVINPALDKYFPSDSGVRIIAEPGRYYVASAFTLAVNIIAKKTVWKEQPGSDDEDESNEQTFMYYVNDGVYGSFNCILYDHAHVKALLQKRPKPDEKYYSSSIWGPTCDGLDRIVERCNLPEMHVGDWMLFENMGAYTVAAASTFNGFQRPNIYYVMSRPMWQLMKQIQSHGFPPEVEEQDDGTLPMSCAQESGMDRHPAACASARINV
Outline: (§4)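 L1210 cells treated with analogue: 4 h for ODC, 6 h for AdoMetDC, 48 h for SSAT. ODC and AdoMetDC measured as 14CO2 released from [14C]carboxyl-labeled L-ornithine or S-adenosyl-L-methionine. SSAT measured as [14C]acetylspermidine formed from SPD and [14C]acetyl-CoA. Triplicate runs, each with untreated and positive controls (10 μM DENSPM for ODC and AdoMetDC). Activity given as % of untreated control.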

[12] = target: Spermidine/spermine N(1)-acetyltransferase (SAT) (Mus musculus) (UniProt Q6P8J2+P48026); assay: Impact on polyamine biosynthetic enzyme Spermidine N-acetyl-transferase in L1210 cells treated with the compound for 48 hr.; format: cell-based; design: concentration or dose not given beside the values; outline: as §4
Chain of Spermidine/spermine N(1)-acetyltransferase (SAT) (Mus musculus) (P48026 whole entry, looked up): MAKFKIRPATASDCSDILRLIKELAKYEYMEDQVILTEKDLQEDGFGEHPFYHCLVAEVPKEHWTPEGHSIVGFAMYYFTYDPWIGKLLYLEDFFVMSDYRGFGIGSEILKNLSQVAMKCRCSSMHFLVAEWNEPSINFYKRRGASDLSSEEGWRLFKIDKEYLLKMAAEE
Chain of Spermidine/spermine N(1)-acetyltransferase (SAT) (Mus musculus) (Q6P8J2 whole entry, looked up): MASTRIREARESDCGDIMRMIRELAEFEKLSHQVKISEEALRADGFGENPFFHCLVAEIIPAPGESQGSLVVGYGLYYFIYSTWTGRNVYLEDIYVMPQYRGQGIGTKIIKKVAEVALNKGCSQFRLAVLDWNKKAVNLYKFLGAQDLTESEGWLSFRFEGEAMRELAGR

L1210 [13] = assay: Impact on polyamine biosynthetic enzyme, S-adenosyl-L-methionine decarboxylase in L1210 cells treated with the compound for 6 hr.; format: cell-based; design: concentration or dose not given beside the values; outline: as §4
L1210 [14] = assay: Impact (100 uM) on polyamine(Put) pools in L1210 cells, expressed relative to untreated controls (control = 100%).; format: functional, Mus musculus; outline: as §2
L1210 [15] = assay: Impact (100 uM) on polyamine(Spm) pools in L1210 cells, expressed relative to untreated controls (control = 100%).; format: functional, Mus musculus; outline: as §2
L1210 [16] = assay: Inhibitory concentration against L1210 cells on 96h incubation.; format: functional, cell-based; details: Mus musculus, L1210, 96 h; outline: as §3
L1210 [17] = assay: Level (100 uM) in L1210 cells.; format: functional, Mus musculus; outline: as §2
L1210 [18] = assay: Impact (100 uM) on polyamine(Spd) pools in L1210 cells, expressed relative to untreated controls (control = 100%).; format: functional, Mus musculus; outline: as §2
L1210 [19] = assay: Impact (30 uM) on polyamine(Put) pools in L1210 cells, expressed relative to untreated controls (control = 100%).; format: functional, Mus musculus; outline: as §2
L1210 [20] = assay: Impact (30 uM) on polyamine(Spd) pools in L1210 cells, expressed relative to untreated controls (control = 100%).; format: functional, Mus musculus; outline: as §2
L1210 [21] = assay: Impact (30 uM) on polyamine(Spm) pools in L1210 cells, expressed relative to untreated controls (control = 100%).; format: functional, Mus musculus; outline: as §2
L1210 [22] = assay: Level (30 uM) in L1210 cells.; format: functional, Mus musculus; outline: as §2

SMILES	pKa [1]	pKa [2]	pKa [3]	pKa [4]	IC50 (L1210 [8]) [µM]	Ki (L1210 [10]) [µM]	Control [11] [%]	Control [12] [%]	Control (L1210 [13]) [%]	Polyamine pools (L1210 [14]) [%]	Polyamine pools (L1210 [15]) [%]	IC50 (L1210 [16]) [µM]	Polyamine pools (L1210 [18]) [%]	also measured
C(CCNCC1CCNCC1)CNCC1CCNCC1	10.9	10.7	9.43	8.45	0.1	4.9	6	325	39					Polyamine pools (L1210 [5]): 0%; Polyamine pools (L1210 [6]): 5%; Polyamine pools (L1210 [7]): 50%; Analogue level (L1210 [9]): 2518 pM (10e6*cells)-1
NCCCNCCCCNCCCN [SPERMINE]	10.9	10.1	8.82	7.95										
FC(F)(F)CNCCCNCCCCNCCCNCC(F)(F)F	10.5	9.41	4.81	4.09		285	100	97	100	103	108	> 100	103	Analogue level (L1210 [17]): <20 pM (10e6*cells)-1
c1cc(CNCCCCNCc2ccncc2)ccn1	9.23	7.64	4.43	3.77	80	> 500	90	87	100	87	99		95	
c1cc(CCNCCCCNCCc2ccncc2)ccn1	9.81	8.85	5.69	4.93	> 100	> 500	100	140	100	124	96		85	
CCNCCCNCCCCNCCCNCC [BIS(ETHYL)SPERMINE]							3	460	28			0.2		Polyamine pools (L1210 [19]): 0%; Polyamine pools (L1210 [20]): 0%; Polyamine pools (L1210 [21]): 22%; Analogue level (L1210 [22]): 1780 pM (10e6*cells)-1
